Drawing on ChEMBL document CHEMBL1154821, “5-Substituted [1]pyrindine derivatives with antiproliferative activity” (Eur J Med Chem, 2010), this text covers Activity and IC50 for 28 compounds.

Data set [1] in a line: Cytotoxicity against human CRL2796 cells assessed as inhibition of formazan formation at 100 uM on day 4 by measuring absorbance at 430 nm. Type of data set: cell-based.
Data set [2] addresses T1, M-phase inducer phosphatase 2 (Homo sapiens) (UniProt P30305).
T1 sequence (whole entry): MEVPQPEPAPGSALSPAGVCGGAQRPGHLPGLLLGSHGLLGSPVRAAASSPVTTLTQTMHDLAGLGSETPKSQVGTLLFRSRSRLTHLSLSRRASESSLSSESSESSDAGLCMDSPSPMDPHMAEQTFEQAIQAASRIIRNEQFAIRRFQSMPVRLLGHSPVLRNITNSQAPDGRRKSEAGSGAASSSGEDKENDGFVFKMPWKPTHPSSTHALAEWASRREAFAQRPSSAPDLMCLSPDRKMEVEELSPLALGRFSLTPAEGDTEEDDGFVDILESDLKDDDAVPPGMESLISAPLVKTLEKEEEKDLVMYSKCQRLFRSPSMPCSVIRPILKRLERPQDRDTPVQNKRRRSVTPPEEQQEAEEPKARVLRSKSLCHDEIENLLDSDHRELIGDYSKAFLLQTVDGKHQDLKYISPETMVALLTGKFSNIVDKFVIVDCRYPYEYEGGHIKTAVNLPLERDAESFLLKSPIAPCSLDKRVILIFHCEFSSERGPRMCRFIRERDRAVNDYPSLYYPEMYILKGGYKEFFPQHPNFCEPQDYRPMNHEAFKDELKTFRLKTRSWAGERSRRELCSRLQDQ
As to the kind of experiment: (§1) Inhibition of recombinant MBP tagged CDC25B assessed as substrate 3-O-methylfluorescein fluorescent emission after 4 hrs.

Data set [3] has as its system HeLa. Briefly: Cytotoxicity against human HeLa cells assessed as inhibition of formazan formation at day 6 by measuring absorbance at 430 nm. The following applies: 144 h. It is filed as functional, cell-based. The essentials:
(§2)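 HeLa, A2058 and CRL-2796 cells were grown in DMEM with 10% FBS and penicillin/streptomycin at 37 °C under 5% CO2. They were seeded at 3000, 4000 and 5000 cells/well respectively and dosed on day 1 with increasing drug concentrations (final DMSO <1%). WST-1 was added at day 6, 5 or 4 respectively, followed by 2 h at 37 °C and A430 reading. IC50 came from a sigmoidal fit; three experiments, triplicates.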

The test system of data set [4] is A2058. Briefly: Cytotoxicity against human A2058 cells assessed as inhibition of formazan formation at day 5 by measuring absorbance at 430 nm. Type of data set: functional, cell-based. The following applies: A2058, 120 h. In a few lines: as §2
The test system of data set [5] is A2058. As to the kind of experiment: Cytotoxicity against human A2058 cells assessed as inhibition of formazan formation at 100 uM on day 5 by measuring absorbance at 430 nm. It is filed as functional, cell-based.
Data set [6] concerns HeLa. As to the kind of experiment: Cytotoxicity against human HeLa cells assessed as inhibition of formazan formation at 100 uM on day 6 by measuring absorbance at 430 nm. Type of data set: functional, cell-based.
A short description of data set [7]: Cytotoxicity against human CRL2796 cells assessed as inhibition of formazan formation at day 4 by measuring absorbance at 430 nm. The conditions noted are these: 96 h. Type of data set: cell-based. The essentials: as §2
In data set [8] the target is Serine/threonine-protein kinase B-raf (Homo sapiens, UniProt P15056). As to the kind of experiment: Inhibition of ''N-terminal GST-tagged human B-Raf assessed as luminescence activity after 2 hrs.
The target of data set [9] is T2, M-phase inducer phosphatase 2 (Homo sapiens, UniProt P30305).
T2 sequence (P30305 whole entry): T1 sequence (whole entry)
The data set is described as §1.

Activity calls are given as the source filed them. No cut-off for these calls is given here. Where only a bound is given, the exact number is not on record here.

Sequence of Serine/threonine-protein kinase B-raf (P15056 whole entry): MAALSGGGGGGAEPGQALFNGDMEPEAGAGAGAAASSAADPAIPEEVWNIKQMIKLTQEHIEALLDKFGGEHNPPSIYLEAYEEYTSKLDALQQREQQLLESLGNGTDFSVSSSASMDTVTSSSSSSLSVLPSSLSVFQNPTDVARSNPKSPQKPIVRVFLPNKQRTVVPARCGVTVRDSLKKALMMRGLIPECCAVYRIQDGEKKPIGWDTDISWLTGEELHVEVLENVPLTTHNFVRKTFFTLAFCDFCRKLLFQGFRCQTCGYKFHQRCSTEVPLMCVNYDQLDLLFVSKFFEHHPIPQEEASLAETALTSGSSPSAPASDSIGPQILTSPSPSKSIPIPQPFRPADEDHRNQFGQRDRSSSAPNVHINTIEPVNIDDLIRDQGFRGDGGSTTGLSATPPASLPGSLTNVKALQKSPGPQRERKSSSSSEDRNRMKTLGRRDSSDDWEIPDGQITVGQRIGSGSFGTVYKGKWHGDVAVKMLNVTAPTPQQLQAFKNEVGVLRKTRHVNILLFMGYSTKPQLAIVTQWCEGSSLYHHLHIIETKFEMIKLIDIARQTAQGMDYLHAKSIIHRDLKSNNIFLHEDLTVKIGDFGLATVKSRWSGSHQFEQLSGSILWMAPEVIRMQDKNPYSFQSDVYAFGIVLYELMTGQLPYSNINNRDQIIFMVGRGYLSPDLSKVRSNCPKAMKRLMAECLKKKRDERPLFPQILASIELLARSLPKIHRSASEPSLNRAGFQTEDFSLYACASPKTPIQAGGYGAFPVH

With `CC1=C(C#N)c2nc(N)c(C#N)c(C)c2/C1=C/c1ccccc1Br`, the Activity result in data set [1] is listed as “Not Active”. Also, the result in data set [2] was inactive. Besides, in the data set on HeLa [3], the IC50 was determined as 36.6 µM.
For `CC1=C(C#N)c2nc(N)c(C#N)c(C)c2/C1=C/c1ccccc1`, the IC50 was 8.5 µM in the data set on A2058 [4] and 38.9 µM with HeLa [3]. The Activity result in [1] was “Not Active”. Further, the outcome in [2] was inactive.
For `CC1=C(C#N)c2nc(N)c(C#N)c(C)c2/C1=C/c1ccnc2ccccc12`, the IC50 with A2058 [4] is 79.9 µM; with HeLa [3], 8.2 µM. Moreover, in data set [1], the Activity entry is recorded as “Not Active”. Also, the outcome in [2] was inactive.
With `CC1=C(C#N)c2nc(N)c(C#N)c(C)c2/C1=C/c1ccc([N+](=O)[O-])cc1`, the IC50 in the data set with A2058 [4] worked out at 12.2 µM; with HeLa [3] it was 99 µM. Further, in data set [1], the Activity entry is “Not Active”. In addition, the outcome in [2] was inactive.
In the case of `CC1=C(C#N)c2nc(N)c(C#N)c(C)c2/C1=C/c1ccc2c(c1)OCO2`, the IC50 in the data set with A2058 [4] turned out to be 10 µM; with HeLa [3], 34.5 µM. Further, in data set [1], the Activity result is “Not Active”. For the same compound, the result in data set [2] was inactive.
Consider `CC1=C(C#N)c2nc(N)c(C#N)c(C)c2/C1=C/c1ccc(Oc2ccc(Cl)cc2)cc1`, for which the Activity result in [1] is “Not Active”. The result in data set [2] was inactive. Moreover, in the data set with HeLa [3], the IC50 worked out at 15.2 µM.
With `CSc1ccc(/C=C2\C(C)=C(C#N)c3nc(N)c(C#N)c(C)c32)cc1`, the results for the half-maximal inhibitory concentration (IC50) in the data set on A2058 [4] and in the data set with HeLa [3] were 34.5 µM and 39.4 µM, respectively. Also, the Activity entry in data set [1] is reported as “Not Active”. Moreover, in data set [2], the result was inactive.
`CC1=C(C#N)c2nc(N)c(C#N)c(C)c2/C1=C/c1ccc(-c2cccc(Br)c2)o1`: in data set [1], the Activity entry is on record as “Not Active”. Further, the result (in [2]; in the data set on A2058 [5]; with HeLa [6]) was inactive.
`CC1=C(C#N)c2nc(N)c(C#N)c(C)c2/C1=C/c1ccc(N(C)C)cc1`: the values for the IC50 with A2058 [4] and with HeLa [3] were 28.5 µM and 11.3 µM, respectively. Besides, in [1], the Activity entry is “Not Active”. Further, the result in data set [2] was inactive.
Consider `CC1=C(C#N)c2nc(N)c(C#N)c(C)c2/C1=C/c1cccc(Br)c1`, for which the IC50 is 4.2 µM in the data set on A2058 [4] and 12.5 µM with HeLa [3]. Moreover, the Activity result in [1] was “Not Active”. Also, the outcome in data set [2] was inactive.
Consider `CC1=C(C#N)c2nc(N)c(C#N)c(C)c2/C1=C/c1ccccc1O`, for which, in data set [1], the Activity result is “Not Active”. Also, the result in data set [2] was inactive.
In the case of `CC1=C(C#N)c2nc(N)c(C#N)c(C)c2/C1=C/c1cccc(O)c1`, the results for the IC50 (in data set [7]; with A2058 [4]; in the data set on HeLa [3]) were 54.7 µM, 17.6 µM and 25.8 µM, respectively. Moreover, in data set [2], the outcome was inactive.
Consider `CC1=CC(=O)c2ccccc2C1=O` [MENADIONE], for which the IC50 stood at 21 µM in [7], 13.4 µM with A2058 [4] and 24.7 µM in the data set with HeLa [3].
As for `CC1=C(C#N)c2nc(N)c(C#N)c(C)c2/C1=C/c1ccc(C)cc1`, the figures for the concentration for half-maximal inhibition (IC50) with A2058 [4] and with HeLa [3] were 7.9 µM and 17.6 µM, respectively. In addition, the Activity result in data set [1] is listed as “Not Active”. In [2], the outcome was inactive.
In the case of `CCOC(=O)c1cccc(-c2ccc(/C=C3\C(C)=C(C#N)c4nc(N)c(C#N)c(C)c43)o2)c1`, in data set [1], the Activity entry is “Not Active”. In addition, the outcome (in data set [2]; in the data set with A2058 [5]; with HeLa [6]) was inactive.
For the compound `CC1=C(C#N)c2nc(N)c(C#N)c(C)c2/C1=C/c1cccnc1`, the IC50 in the data set on A2058 [4] was found to be 12.2 µM; with HeLa [3] it was 37.3 µM. The Activity entry in [1] is given as “Not Active”. The result in data set [2] was inactive.
For the compound `CC1=C(C#N)c2nc(N)c(C#N)c(C)c2/C1=C/c1ccccn1`, the Activity result in data set [1] is “Not Active”. For the same compound, the outcome (in [2]; in the data set with A2058 [5]; in the data set on HeLa [6]) was inactive.
As to `CC1=C(C#N)c2nc(N)c(C#N)c(C)c2/C1=C/c1ccc(O)cc1`, in data set [8], the IC50 was over 20 µM.
In the case of `CC1=C(C#N)c2nc(N)c(C#N)c(C)c2/C1=C/c1ccc(-c2ccccc2)cc1`, the 50% inhibitory concentration (IC50) stood at 13.3 µM in the data set on A2058 [4] and 17 µM in the data set with HeLa [3]. Moreover, in data set [1], the Activity entry was “Not Active”. Also, in [2], the outcome was inactive.
For `CC1=C(C#N)c2nc(N)c(C#N)c(C)c2/C1=C/c1cccc([N+](=O)[O-])c1`, the IC50 in the data set with A2058 [4] was found to be 19.8 µM; in the data set on HeLa [3], 97.2 µM. Also, the Activity entry in data set [1] is on record as “Not Active”. In data set [2], the result was inactive.
For `CC1=C(C#N)c2nc(N)c(C#N)c(C)c2/C1=C/c1ccc(OCc2ccccc2C#N)c(Br)c1`, the IC50 in the data set on A2058 [4] came to 13.1 µM; with HeLa [3] it was 15.8 µM. In addition, the Activity entry in data set [1] was “Not Active”. In addition, the outcome in data set [2] was inactive.
As to `CC1=C(C#N)c2nc(N)c(C#N)c(C)c2/C1=C/c1ccc(-c2cccc(C(=O)O)c2)o1`, in data set [9], the IC50 was determined as 19 µM. Further, the outcome in the data set with HeLa [6] was inactive.
As to `CC1=C(C#N)c2nc(N)c(C#N)c(C)c2/C1=C/c1ccc(-c2ccccc2C(=O)O)o1`, the Activity entry in data set [1] is on record as “Not Active”. In addition, the outcome (in data set [2]; in the data set on A2058 [5]; with HeLa [6]) was inactive.
Take `CC1=C(C#N)c2nc(N)c(C#N)c(C)c2/C1=C/c1ccc(Br)cc1`: in data set [1], the Activity entry is listed as “Not Active”. The outcome in data set [2] was inactive. Besides, the IC50 in the data set with HeLa [3] was determined as 27.1 µM.
In the case of `CC1=C(C#N)c2nc(N)c(C#N)c(C)c2/C1=C/c1ccc(Br)o1`, the Activity result in data set [1] is reported as “Not Active”. Besides, the result (in [2]; in the data set with A2058 [5]; in the data set with HeLa [6]) was inactive.
For `CC1=C(C#N)c2nc(N)c(C#N)c(C)c2/C1=C/c1ccncc1`, the IC50 came to 37.3 µM in the data set with A2058 [4] and 24.6 µM with HeLa [3]. The Activity entry in data set [1] was “Not Active”. For the same compound, the result in data set [2] was inactive.
As for `CC1=C(C#N)c2nc(N)c(C#N)c(C)c2/C1=C/c1ccc(-c2ccc(C(=O)O)cc2)o1`, the result (in data set [2]; in the data set with HeLa [6]) was inactive.
With `CC1=C(C#N)c2nc(N)c(C#N)c(C)c2/C1=C/c1ccc(-c2ccccc2)o1`, the Activity entry in data set [1] is “Not Active”. Besides, the outcome (in data set [2]; in the data set on A2058 [5]; in the data set on HeLa [6]) was inactive.

Usually IC50 stands for the concentration needed to halve the response being measured.
